Measured values from ChEMBL document CHEMBL1938336, “Quinolone derivatives containing strained spirocycle as orally active glycogen synthase kinase 3β (GSK-3β) inhibitors for type 2 diabetics” (Bioorg Med Chem, 2012).
Values after ≈ are worked out from the molar mass of the structure shown.

Legend:
[1] = biological target: T1, Glycogen synthase kinase-3 beta (Homo sapiens, UniProt P49841); test: Inhibition of GSK3-beta in human HepG2 cells assessed as incorporation of [3H]glucose into glycogen at 30 uM after 3 hrs by liquid scintillation counting relative to CHIR99021; format: cell-based
Outline: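 Hep G2 cells seeded at 1 × 10^5 per well and cultured 3 days, then serum-starved 3 h in low-glucose DMEM. Compound added at varying concentrations with […] D-[2-3H]glucose (0.3% DMSO final) for 3 h at 37 °C. Cells lysed in KOH, glycogen ethanol-precipitated, and [3H] incorporation counted by scintillation. Efficacy is % of reference at 30 µM; n = 3.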
Target sequence in this assay (P49841 whole entry, looked up): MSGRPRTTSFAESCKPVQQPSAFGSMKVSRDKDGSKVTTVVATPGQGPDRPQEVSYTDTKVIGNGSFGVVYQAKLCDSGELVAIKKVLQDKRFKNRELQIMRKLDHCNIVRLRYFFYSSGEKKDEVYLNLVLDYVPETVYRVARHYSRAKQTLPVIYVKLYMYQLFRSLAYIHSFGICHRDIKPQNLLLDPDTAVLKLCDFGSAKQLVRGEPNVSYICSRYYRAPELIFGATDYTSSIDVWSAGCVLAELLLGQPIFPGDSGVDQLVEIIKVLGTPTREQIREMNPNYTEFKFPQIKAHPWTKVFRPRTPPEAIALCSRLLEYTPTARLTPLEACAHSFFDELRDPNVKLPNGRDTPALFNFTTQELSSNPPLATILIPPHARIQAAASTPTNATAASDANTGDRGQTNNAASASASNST

[2] = tested on: Staphylococcus aureus; test: Antibacterial activity against Staphylococcus aureus after 18 hrs by microdilution method; format: organism-based; conditions: in vitro
[3] = biological target: T1, Glycogen synthase kinase-3 beta; test: Inhibition of human recombinant GSK3-beta after 1 hr by KinaseGlo luciferase assay
Target sequence in this assay (P49841 whole entry): as the sequence (P49841 whole entry, looked up) above

[4] = tested on: Escherichia coli; test: Antibacterial activity against Escherichia coli after 18 hrs by microdilution method; format: organism-based
[5] = biological target: T1, Glycogen synthase kinase-3 beta; test: Inhibition of GSK3-beta in human HepG2 cells assessed as incorporation of [3H]glucose into glycogen after 3 hrs by liquid scintillation counting; format: cell-based
Target sequence in this assay (P49841 whole entry): as the sequence (P49841 whole entry, looked up) above

[6] = Ratio of drug uptake in ICR mouse liver to ICR mouse plasma at 300 mg/kg, po at 4 hrs; format: ADME, organism-based; parameters: dose 300 mg/kg, route oral
Outline: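 Liver and plasma concentrations measured 4 h after an oral 300 mg/kg dose in ICR mice; ratio given as liver/plasma; means, n = 5–6.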

[7] = AUC (0 to 25 hrs) in ICR mouse plasma at 300 mg/kg, po; format: ADME, organism-based; parameters: time < 25 hr, dose 300 mg/kg, route oral
[8] = AUC in ICR mouse liver at 300 mg/kg, po; format: ADME, organism-based; parameters: dose 300 mg/kg, route oral
Outline: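 ICR mice dosed orally at 300 mg/kg. Liver AUC was calculated from the plasma AUC and the liver-to-plasma concentration ratio at 4 h post-dose. Means, n = 5–6.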

[9] = tested on: Mus musculus; test: Antidiabetic activity in fasted ICR mouse assessed as inhibition of plasma glucose concentration at 50 mg/kg, po administered 30 mins prior to glucose-challenge by oral glucose tolerance test; format: functional
Outline: (§1)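 7-week-old ICR mice fasted 15–17 h, dosed orally with compound suspended in 0.3% CMC-Na or with vehicle. Glucose 5 g/kg given orally 30 min later. Tail-vein blood sampled before dosing and at 0, 0.5, 1 and 2 h after the glucose load; plasma glucose measured by glucose C II-test. The summed 0.5 + 1 h glucose values are expressed as % decrease versus vehicle.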

[10] = tested on: Mus musculus; test: Ratio of AUC (0 to 25 hrs) in ICR mouse plasma to AUC in ICR mouse liver at 300 mg/kg, po; format: ADME, organism-based; parameters: dose 300 mg/kg, route oral; conditions: in vivo
[11] = tested on: Mus musculus; test: Antidiabetic activity in fasted ICR mouse assessed as inhibition of plasma glucose concentration at 100 mg/kg, po administered 30 mins prior to glucose-challenge by oral glucose tolerance test; format: functional; outline: as §1
[12] = tested on: Mus musculus; test: Antidiabetic activity in po dosed fasted ICR mouse assessed as inhibition of plasma glucose concentration administered 30 mins prior to glucose-challenge by oral glucose tolerance test; format: functional, organism-based; outline: as §1
[13] = tested on: Mus musculus; test: Antidiabetic activity in fasted ICR mouse assessed as inhibition of plasma glucose concentration at 300 mg/kg, po administered 30 mins prior to glucose-challenge by oral glucose tolerance test; format: functional; outline: as §1
[14] = tested on: Mus musculus; test: Antidiabetic activity in fasted ICR mouse assessed as inhibition of plasma glucose concentration at 150 mg/kg, po administered 30 mins prior to glucose-challenge by oral glucose tolerance test; format: functional; outline: as §1

Row | Compound | Efficacy [1] [%] | MIC [2] [µM] | IC50 [3] [nM] | MIC [4] [µM] | EC50 [5] [nM] | Kp at 4 h [6] | AUC(0-t) at 25 h [7] [µM·h] | AUC [8] [µM·h] | inhibition in vivo at 50 mg/kg [9] [%] | Ratio AUC [10] | inhibition in vivo at 100 mg/kg [11] [%] | inhibition [12] | inhibition in vivo at 300 mg/kg [13] [%] | inhibition in vivo at 150 mg/kg [14] [%]
1 | Nc1c(F)c(NCCNc2ccccn2)c2c3c1c(=O)c(C(=O)O)cn3C1(CCO2)CC1 | 42 | 5 (≈ 2.2 µg/mL) | 37 | 9 (≈ 3.96 µg/mL) |  |  |  |  |  |  |  |  |  | 
2 | Nc1c(F)c(NCCNc2ccccn2)c2c3c1c(=O)c(C(=O)O)cn3C1(CCC1)CCN2 | 12 | > 140 | 550 | > 140 |  |  |  |  |  |  |  |  |  | 
3 | CC1CC2(CCC2)n2cc(C(=O)O)c(=O)c3c(N)c(F)c(NCCNc4ccccn4)c(c32)O1 (configuration not stated) | 94 | > 34 | 250 | > 34 | 2100 |  |  |  |  |  |  |  |  | 
4 | Cc1c[nH]c(-c2cnc(NCCNc3ccc(C#N)cn3)nc2-c2ccc(Cl)cc2Cl)n1 [LADUVIGLUSIB] |  |  |  |  |  | 3.8 | 210 | 820 |  |  |  |  |  | 
5 | Nc1c(F)c(NCCNc2ccccn2)c2c3c1c(=O)c(C(=O)O)cn3C1(CCCC1)CCO2 | 85 | > 34 | 250 | > 34 | 13000 |  |  |  |  |  |  |  |  | 
6 | Nc1c(F)c(NCCNc2ccccn2)c2c3c1c(=O)c(C(=O)O)cn3C1(CCC1)CCO2 | 65 | 18 (≈ 8.16 µg/mL) | 36 | > 34 | 3200 | 32 | 24 | 760 | 20 | 32 | 32 | Dose-dependent effect | 31 | 39
7 | CC1COc2c(NCCNc3ccccn3)c(F)c(N)c3c(=O)c(C(=O)O)cn(c23)C12CCC2 (configuration not stated) | 48 | > 34 | 10 | > 34 | 1400 | 32 | 6.8 | 217 |  |  |  |  | 13 | 
8 | Nc1c(F)c(NCCNc2ccccn2)c2c3c1c(=O)c(C(=O)O)cn3C1(CCCC1)CO2 |  |  |  |  | 20000 |  |  |  |  |  |  |  |  | 
9 | Cc1cnc(-c2cnc(NCCNc3ccc(C#N)cn3)nc2-c2ccc(Cl)cc2Cl)[nH]1 [LADUVIGLUSIB] | 100 |  |  |  |  |  |  |  |  |  |  |  | 38 | 
